Results from article PMC4050191 (FEBS Open Bio, 2014).
Read-outs that look alike come from different tables or passages of the source.

How the values were obtained:
[1] = biological target: CK2 (catalytic α and regulatory β subunits complex) (Homo sapiens, UniProt P67870+P68400); experiment: In vitro phosphorylation by CK2, HPLC quantification; format: biochemical
[2] = tested on: HsC1P (human centrin 1 phosphorylated by CK2 at T138); experiment: ITC, peptide binding to CK2-phosphorylated HsCen1; conditions: EDTA / absence of Ca2+; phosphorylated versus unphosphorylated centrin 1
[3] = tested on: HsCen1 (full-length human centrin 1); experiment: ITC, peptide binding to full-length HsCen1
How it was run: (§1)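 Recombinant human centrin (full-length or C-terminal domain; Asp variants made by double-PCR mutagenesis) was expressed in E. coli BL21(DE3), heat-treated at 63 °C, then purified by ion-exchange, phenyl and gel-filtration chromatography. ITC at 30 °C: 10 μM centrin titrated with 100 μM N-acetylated, C-amidated peptide in 50 mM MOPS, 100 mM NaCl, pH 7.5, plus 1 mM CaCl₂ or 2 mM EDTA. Dilution heats subtracted; data fitted for n, Ka and ΔH.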

C-HsCen2-S158D = experiment: ITC, peptide binding to C-HsCen2 S158D; design: species or system human; conditions: versus C-HsCen2 wild type
How it was run: as §1

C-HsCen2 T138D-S158D = experiment: ITC, peptide binding to C-HsCen2 T138D-S158D; design: species or system human; conditions: presence of Ca2+; versus C-HsCen2 wild type
How it was run: as §1

C-HsCen2-T138D = experiment: ITC, peptide binding to C-HsCen2 T138D; design: species or system human; conditions: presence of Ca2+; versus C-HsCen2 wild type
How it was run: as §1

[4] = biological target: T1, human centrin 1, full-length (human, UniProt Q12798 1-172); experiment: ITC
T1 sequence: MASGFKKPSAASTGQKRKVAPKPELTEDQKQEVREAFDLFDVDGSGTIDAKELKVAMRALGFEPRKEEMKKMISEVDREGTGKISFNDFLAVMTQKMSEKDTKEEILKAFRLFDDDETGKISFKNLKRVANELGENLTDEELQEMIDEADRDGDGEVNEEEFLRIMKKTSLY

[5] = biological target: T2, human centrin 1 T138D, full-length (human, UniProt Q12798 1-172, T138D); experiment: ITC
T2 sequence: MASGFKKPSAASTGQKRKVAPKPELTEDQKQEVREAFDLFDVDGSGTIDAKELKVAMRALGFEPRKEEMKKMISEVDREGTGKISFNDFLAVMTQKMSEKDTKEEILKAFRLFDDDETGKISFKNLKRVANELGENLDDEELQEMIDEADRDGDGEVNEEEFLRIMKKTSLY

[6] = biological target: T3, C-terminal domain of human centrin 1 (M93-Y172) (human, UniProt Q12798 93-172); experiment: ITC
[7] = biological target: T1, human centrin 1, full-length; experiment: ITC; remark: listed apart in the source
[8] = biological target: T2, human centrin 1 T138D, full-length; experiment: ITC; remark: listed apart in the source
[9] = biological target: T3, C-terminal domain of human centrin 1 …; experiment: ITC; remark: listed apart in the source

CK2 (catalytic α and regulatory β subunits complex), sequence (P68400 whole entry): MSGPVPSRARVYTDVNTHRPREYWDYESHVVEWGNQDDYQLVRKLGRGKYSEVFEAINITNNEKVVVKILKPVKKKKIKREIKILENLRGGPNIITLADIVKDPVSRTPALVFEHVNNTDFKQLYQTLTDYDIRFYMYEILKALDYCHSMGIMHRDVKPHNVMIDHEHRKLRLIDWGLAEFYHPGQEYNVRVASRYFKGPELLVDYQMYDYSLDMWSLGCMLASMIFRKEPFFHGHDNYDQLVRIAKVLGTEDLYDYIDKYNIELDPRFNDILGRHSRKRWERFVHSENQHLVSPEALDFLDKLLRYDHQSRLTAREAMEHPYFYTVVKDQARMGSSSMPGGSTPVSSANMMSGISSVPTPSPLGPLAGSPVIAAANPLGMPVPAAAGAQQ
CK2 (catalytic α and regulatory β subunits complex), sequence (P67870 whole entry partner): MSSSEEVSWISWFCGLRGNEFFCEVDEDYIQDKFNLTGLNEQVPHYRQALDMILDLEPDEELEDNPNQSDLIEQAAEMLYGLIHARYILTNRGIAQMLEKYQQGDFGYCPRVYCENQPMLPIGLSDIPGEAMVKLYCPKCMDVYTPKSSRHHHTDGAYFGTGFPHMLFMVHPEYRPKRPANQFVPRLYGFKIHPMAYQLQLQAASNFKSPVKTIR

With “C-HsCen1: C-terminal domain (M93-Y172) of human centrin 1, recombinant; here as CK2 substrate” the “reduction of phosphorylation by addition of Ca2+” value ([1]; CK2, 37 °C) was 30%, the “protein phosphorylated by CK2” value ([1]; after 3 h at 37 °C, EGTA, HPLC peak integration) was 62% and the “protein phosphorylated by CK2” value ([1]; after 3 h at 37 °C, presence of Ca2+) was 30%. For the same molecule, the “protein phosphorylated by CK2” value ([1]; after 5 h, without Ca2+ (Fig. 1A, B)) was 80%, the “protein phosphorylated by CK2” value ([1]; after 10 h, presence of EGTA) was 95% and the “protein phosphorylated by CK2” value ([1]; after 48 h, presence of Ca2+) was 80%. The “time after which 95% phosphorylation was achieved” value ([1]; presence of Ca2+) was 48 h.

677-SQHNRQLLRGALRRWK-692 [R18-Sfi1] was tested, and the “factor of reduction of binding by phosphorylation at T138” value [2] was 10 and the “equilibrium association constant Ka” value ([3]; presence of Ca2+, centrin 1, ITC, one-site binding model) was 2.5 10^8 M^−1.

With 641-RADLHHQHSVLHRALQAWVT-660 [R17-Sfi1] the “factor of reduction of affinity by the S158D mutation” value (C-HsCen2-S158D; absence of Ca2+) was 4.7, the “factor of increase of affinity by the S158D mutation” value (C-HsCen2-S158D; presence of Ca2+) was 5 and the “factor of increase of affinity by the T138D-S158D double mutation” value (C-HsCen2 T138D-S158D) was 2. The “factor of increase of affinity by the T138D mutation” value (C-HsCen2-T138D) was 3 and the “factor of decrease of binding constant of HsCen1 compared with R18-Sfi1” value ([3]; absence of Ca2+) was 10.

For Ac-SQHNRQLLRGALRRWK-NH2 [HsSfiR18, repeat 18 peptide of human Sfi1 (677-692)], the Ka [4] was 3.47e+06 M⁻¹, the dH [4] was -34.7 kcal/mol and the “stoichiometry N” value [4] was 0.88. For the same molecule, the Ka [5] was 875000 M⁻¹, the dH [5] was -36.4 kcal/mol and the “stoichiometry N” value [5] was 0.83. The Ka [6] was 8.15e+07 M⁻¹, the dH [6] was -22.5 kcal/mol and the “stoichiometry N” value [6] was 0.99. The Ka [7] was 2.49e+08 M⁻¹, the dH [7] was -35.5 kcal/mol and the “stoichiometry N” value [7] was 0.88. The Ka [8] was 2.39e+08 M⁻¹, the dH [8] was -36.7 kcal/mol and the “stoichiometry N” value [8] was 0.77. For the same molecule, the Ka [9] was 3.56e+06 M⁻¹, the dH [9] was -29.8 kcal/mol and the “stoichiometry N” value [9] was 1.03.
